From ChEMBL document CHEMBL4680221, “Discovery of pyrazole derivatives as cellular active inhibitors of histone lysine specific demethylase 5B (KDM5B/JARID1B)” (Eur J Med Chem, 2020)
Calls of active or inactive are those of the source. No cut-off for these calls is given here.

What was measured:
[1] = tested on: MKN-45; experiment: Antiproliferative activity against human MKN-45 cells assessed as reduction in cell proliferation measured after 6 days by MTS assay; format: functional, cell-based; conditions: MKN-45, 144 h
Outline: (§1)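 MKN45 cells were seeded at 3×10^3 cells per well and treated for 4 or 6 days, as indicated. Proliferation was read by MTS assay and IC50 derived. Three independent experiments, mean ± SD.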

[2] = molecular target: T1, Lysine-specific demethylase 4C (Homo sapiens, UniProt Q9H3R0); experiment: Inhibition of KDM4C (unknown origin)
T1 sequence (Q9H3R0 whole entry): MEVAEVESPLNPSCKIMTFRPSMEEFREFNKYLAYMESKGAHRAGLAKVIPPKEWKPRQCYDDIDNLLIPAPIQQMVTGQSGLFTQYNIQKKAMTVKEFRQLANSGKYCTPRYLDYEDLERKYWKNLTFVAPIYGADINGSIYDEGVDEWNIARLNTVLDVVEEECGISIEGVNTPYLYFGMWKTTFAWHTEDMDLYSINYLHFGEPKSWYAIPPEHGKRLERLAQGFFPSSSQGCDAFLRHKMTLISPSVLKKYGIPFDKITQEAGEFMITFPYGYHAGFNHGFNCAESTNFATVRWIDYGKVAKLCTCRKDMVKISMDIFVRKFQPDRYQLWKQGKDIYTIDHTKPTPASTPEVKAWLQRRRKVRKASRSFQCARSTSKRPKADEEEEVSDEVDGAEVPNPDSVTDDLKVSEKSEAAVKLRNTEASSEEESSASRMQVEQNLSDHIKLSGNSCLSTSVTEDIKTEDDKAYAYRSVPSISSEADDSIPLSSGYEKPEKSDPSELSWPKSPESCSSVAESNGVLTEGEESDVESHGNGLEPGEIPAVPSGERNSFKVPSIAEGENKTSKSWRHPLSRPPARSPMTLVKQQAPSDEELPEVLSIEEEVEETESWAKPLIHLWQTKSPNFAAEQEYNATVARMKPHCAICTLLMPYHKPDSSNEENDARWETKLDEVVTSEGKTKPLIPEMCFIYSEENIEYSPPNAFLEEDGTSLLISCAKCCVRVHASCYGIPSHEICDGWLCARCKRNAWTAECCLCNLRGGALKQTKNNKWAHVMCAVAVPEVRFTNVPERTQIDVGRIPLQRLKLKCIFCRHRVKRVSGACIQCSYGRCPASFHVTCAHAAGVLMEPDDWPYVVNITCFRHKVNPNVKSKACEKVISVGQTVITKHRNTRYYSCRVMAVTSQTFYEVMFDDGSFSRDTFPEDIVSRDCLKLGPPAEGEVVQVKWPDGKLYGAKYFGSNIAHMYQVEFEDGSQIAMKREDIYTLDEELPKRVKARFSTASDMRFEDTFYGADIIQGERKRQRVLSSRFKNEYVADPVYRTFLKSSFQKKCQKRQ

[3] = molecular target: Lysine-specific demethylase 5B (Homo sapiens, UniProt Q9UGL1); experiment: Inhibition of KDM5B in human MKN-45 cells assessed as increase in H3K4me3 accumulation at 0.5 to 20 uM measured after 5 days by Western blot analysis; format: cell-based; conditions: dose 0.5-20 µM, time 5.0 day
Outline: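 MKN45 cells were treated for 5 days and lysed in RIPA buffer. About 30 µg protein was run on 10% SDS-PAGE and transferred to 0.2 µm nitrocellulose, then blocked with 5% milk in PBS for 2 h. Blots were probed for histone methylation marks with histone 3 as loading control and detected by ECL.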

[4] = molecular target: Lysine-specific demethylase 5A (Homo sapiens, UniProt P29375); experiment: Inhibition of KDM5A (unknown origin) at 0.25 uM relative to control
[5] = molecular target: Lysine-specific demethylase 6B (Homo sapiens, UniProt O15054); experiment: Inhibition of KDM6B (unknown origin) at 1 uM relative to control
[6] = molecular target: T2, Lysine-specific demethylase 4A (Homo sapiens) (UniProt O75164); experiment: Inhibition of KDM4A (unknown origin) at 0.01 uM relative to control
T2 sequence (whole entry): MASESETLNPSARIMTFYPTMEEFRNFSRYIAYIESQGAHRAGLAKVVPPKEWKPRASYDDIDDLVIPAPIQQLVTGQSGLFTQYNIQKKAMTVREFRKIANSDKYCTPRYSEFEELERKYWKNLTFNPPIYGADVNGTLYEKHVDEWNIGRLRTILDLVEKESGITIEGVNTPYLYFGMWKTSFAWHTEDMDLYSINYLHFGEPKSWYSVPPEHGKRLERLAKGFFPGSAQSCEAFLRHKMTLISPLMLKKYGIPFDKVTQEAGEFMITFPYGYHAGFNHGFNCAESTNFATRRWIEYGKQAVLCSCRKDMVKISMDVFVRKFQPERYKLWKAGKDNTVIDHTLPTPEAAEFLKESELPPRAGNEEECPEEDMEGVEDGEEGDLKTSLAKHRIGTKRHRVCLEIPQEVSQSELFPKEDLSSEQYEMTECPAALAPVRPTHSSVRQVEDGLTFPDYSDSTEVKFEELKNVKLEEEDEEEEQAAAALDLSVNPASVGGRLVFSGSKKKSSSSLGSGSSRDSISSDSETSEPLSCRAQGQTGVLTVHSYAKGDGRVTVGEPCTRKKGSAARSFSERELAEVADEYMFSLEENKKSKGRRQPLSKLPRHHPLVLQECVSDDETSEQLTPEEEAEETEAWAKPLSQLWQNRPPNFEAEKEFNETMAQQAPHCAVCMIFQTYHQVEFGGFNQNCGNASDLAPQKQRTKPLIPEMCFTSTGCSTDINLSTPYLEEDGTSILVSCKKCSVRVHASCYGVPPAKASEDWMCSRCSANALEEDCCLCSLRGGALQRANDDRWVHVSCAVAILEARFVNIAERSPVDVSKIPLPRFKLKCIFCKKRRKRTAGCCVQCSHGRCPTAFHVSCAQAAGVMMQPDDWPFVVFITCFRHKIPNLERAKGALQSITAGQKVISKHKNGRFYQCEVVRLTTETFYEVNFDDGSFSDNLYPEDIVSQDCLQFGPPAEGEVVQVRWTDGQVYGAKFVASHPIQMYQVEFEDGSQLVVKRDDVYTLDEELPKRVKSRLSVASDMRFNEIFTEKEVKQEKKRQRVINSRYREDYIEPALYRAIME

[7] = tested on: MKN-45; experiment: Antiproliferative activity against human MKN-45 cells assessed as reduction in cell proliferation measured after 4 days by MTS assay; format: functional, cell-based; conditions: MKN-45, 96 h; outline: as §1

Chain of Lysine-specific demethylase 5A (P29375 whole entry): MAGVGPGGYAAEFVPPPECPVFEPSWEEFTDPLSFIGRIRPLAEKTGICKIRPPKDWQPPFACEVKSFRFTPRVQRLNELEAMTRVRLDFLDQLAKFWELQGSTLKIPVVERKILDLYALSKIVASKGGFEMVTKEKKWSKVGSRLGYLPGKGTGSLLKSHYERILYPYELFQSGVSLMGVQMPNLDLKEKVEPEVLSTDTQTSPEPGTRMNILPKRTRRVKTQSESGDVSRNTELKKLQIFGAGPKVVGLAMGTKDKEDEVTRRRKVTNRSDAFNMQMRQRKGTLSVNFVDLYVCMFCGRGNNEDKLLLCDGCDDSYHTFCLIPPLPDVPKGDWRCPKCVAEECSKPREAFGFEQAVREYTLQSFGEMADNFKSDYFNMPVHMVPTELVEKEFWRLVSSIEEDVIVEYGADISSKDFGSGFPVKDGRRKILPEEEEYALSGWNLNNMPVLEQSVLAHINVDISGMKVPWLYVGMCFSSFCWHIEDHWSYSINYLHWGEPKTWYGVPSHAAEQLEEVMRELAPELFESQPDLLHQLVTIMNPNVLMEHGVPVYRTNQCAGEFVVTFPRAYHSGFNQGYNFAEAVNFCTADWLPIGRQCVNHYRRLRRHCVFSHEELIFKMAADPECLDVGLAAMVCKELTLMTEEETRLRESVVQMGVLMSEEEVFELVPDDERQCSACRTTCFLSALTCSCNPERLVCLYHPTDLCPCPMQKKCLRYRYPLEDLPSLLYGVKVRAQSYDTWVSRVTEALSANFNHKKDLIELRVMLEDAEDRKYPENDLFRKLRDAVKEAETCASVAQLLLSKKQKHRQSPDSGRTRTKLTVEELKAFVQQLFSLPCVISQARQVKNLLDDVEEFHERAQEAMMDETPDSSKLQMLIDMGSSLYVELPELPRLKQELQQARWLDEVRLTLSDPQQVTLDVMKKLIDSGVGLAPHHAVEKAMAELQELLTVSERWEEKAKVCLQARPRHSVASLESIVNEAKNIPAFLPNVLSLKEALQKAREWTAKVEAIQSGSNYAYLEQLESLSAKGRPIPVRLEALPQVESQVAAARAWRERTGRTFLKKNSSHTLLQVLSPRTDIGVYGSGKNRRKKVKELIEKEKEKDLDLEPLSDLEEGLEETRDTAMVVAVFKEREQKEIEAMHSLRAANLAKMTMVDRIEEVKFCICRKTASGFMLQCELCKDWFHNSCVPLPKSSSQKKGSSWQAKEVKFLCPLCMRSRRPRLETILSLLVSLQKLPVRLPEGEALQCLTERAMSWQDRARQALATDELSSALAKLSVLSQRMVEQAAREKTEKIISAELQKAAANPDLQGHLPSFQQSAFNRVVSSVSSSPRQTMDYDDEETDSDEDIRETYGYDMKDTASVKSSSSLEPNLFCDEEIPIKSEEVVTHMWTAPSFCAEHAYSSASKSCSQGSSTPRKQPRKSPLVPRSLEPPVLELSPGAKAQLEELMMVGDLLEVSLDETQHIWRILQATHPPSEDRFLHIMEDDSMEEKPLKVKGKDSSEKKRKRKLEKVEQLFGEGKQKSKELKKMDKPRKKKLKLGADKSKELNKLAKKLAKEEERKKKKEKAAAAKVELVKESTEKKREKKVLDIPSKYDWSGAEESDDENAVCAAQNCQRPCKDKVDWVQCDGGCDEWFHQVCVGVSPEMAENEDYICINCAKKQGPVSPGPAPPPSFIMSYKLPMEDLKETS
Chain of Lysine-specific demethylase 5B (Q9UGL1 whole entry): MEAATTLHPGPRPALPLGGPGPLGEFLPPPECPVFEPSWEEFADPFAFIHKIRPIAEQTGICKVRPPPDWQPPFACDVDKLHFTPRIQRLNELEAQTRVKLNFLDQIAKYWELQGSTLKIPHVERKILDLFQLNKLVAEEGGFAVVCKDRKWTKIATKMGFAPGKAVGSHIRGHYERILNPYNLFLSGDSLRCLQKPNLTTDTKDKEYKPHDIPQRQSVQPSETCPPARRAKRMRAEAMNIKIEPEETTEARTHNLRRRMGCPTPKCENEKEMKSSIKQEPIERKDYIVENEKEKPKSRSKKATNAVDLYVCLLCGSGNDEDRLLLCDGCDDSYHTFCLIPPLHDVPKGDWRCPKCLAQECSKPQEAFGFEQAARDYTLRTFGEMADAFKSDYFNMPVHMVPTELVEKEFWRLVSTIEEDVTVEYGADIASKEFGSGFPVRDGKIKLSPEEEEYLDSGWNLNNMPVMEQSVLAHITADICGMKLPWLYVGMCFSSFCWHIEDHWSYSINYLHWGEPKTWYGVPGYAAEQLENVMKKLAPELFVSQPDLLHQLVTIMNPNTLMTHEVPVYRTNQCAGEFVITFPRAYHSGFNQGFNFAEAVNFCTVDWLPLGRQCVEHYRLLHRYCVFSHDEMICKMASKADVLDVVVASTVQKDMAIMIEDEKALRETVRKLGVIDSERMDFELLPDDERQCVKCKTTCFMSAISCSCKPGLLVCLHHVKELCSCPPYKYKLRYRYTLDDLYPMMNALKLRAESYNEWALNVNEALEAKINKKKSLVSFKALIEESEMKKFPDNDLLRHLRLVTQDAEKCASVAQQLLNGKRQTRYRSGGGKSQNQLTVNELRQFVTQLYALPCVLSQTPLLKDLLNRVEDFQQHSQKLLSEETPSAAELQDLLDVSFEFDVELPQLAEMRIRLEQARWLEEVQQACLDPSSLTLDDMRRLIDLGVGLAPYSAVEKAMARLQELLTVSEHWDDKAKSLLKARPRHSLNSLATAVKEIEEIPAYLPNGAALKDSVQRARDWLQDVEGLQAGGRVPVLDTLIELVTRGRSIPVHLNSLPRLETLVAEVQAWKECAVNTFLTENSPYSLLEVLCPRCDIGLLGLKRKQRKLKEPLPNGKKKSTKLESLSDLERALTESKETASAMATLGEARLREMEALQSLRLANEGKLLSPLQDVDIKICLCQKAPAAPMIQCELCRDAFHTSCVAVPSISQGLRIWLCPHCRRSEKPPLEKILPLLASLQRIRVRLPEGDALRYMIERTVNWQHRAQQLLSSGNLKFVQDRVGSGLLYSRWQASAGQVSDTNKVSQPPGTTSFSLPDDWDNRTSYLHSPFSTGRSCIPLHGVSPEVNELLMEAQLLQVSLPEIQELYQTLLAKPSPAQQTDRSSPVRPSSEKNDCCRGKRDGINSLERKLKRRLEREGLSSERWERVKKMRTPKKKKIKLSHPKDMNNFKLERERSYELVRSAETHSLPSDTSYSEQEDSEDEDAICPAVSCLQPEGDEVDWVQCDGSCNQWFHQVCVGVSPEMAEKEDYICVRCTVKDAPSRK
Chain of Lysine-specific demethylase 6B (O15054 whole entry): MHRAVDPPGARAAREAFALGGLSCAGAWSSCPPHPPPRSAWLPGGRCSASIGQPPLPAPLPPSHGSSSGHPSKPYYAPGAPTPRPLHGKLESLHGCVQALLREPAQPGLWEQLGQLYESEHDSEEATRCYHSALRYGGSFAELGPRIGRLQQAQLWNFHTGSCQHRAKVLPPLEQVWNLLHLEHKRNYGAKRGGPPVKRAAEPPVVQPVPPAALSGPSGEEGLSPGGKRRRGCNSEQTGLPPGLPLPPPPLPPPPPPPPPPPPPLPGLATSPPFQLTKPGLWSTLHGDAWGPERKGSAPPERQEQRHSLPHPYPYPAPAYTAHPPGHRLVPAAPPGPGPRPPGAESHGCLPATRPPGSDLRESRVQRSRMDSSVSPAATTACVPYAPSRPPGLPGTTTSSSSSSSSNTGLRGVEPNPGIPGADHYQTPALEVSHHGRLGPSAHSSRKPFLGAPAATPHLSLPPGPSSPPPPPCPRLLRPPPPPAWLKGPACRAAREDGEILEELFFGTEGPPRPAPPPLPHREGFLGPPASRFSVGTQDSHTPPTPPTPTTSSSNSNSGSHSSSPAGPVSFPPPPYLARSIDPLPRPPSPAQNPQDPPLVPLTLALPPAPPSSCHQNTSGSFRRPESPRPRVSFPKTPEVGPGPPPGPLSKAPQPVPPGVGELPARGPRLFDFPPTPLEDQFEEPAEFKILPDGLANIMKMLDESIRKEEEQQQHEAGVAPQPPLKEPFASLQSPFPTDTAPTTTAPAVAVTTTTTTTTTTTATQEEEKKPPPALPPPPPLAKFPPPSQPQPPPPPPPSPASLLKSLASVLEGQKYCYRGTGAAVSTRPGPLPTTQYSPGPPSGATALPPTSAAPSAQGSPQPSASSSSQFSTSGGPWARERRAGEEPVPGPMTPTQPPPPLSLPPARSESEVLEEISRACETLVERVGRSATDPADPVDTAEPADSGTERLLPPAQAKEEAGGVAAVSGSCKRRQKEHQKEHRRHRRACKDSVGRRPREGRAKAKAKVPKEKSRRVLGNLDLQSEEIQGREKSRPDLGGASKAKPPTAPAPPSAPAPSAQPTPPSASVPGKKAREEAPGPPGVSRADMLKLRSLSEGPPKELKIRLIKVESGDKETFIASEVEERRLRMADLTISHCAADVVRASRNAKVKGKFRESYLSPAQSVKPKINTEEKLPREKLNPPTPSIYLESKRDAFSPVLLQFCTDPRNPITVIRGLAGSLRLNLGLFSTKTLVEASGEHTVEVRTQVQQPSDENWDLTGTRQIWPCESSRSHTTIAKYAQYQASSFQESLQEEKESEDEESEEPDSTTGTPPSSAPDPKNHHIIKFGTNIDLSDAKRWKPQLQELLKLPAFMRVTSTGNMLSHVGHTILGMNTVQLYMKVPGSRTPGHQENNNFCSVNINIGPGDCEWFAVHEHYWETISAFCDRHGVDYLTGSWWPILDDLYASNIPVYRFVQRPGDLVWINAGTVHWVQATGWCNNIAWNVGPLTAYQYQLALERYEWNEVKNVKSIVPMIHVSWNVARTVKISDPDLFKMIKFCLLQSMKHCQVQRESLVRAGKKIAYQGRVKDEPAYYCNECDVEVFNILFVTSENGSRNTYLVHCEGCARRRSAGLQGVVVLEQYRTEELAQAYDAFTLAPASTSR

SMILES: COc1ccc(-n2cc(C(=O)NCC(C)(C)N3CCOCC3)c(-c3ccccc3)n2)cc1
- IC50 [1]: 20.6 µM
- IC50 [2]: 1.11 µM
- inhibition [3]: Active
- inhibition [4]: 62.4%
- inhibition [5]: 19.6%
- inhibition [6]: 5.12%
- IC50 [7]: 26.7 µM
